A word on the IC50: it is the concentration at which inhibition is half-maximal. The low end stands for inhibition by little substance, the high end for a need for much substance. In general, Ki refers to a dissociation constant, usually derived from enzyme kinetics or from competition with a known ligand.

SMILES strings stand for the structures.

In series [1] the test system is HT-29. The experiment in a line: Cytotoxicity against human HT-29 cells after 24 hrs by MTT assay. The class given is cell-based. The note with it: HT-29, 24 h. The essentials:
(§1)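 MTT viability assay in hERG-transfected HEK293 cells and in HT-29 cells exposed to probe. Half-maximal inhibitory concentration was derived for each cell line and reported as mean ± deviation.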

The test system of series [2] is HEK293. The experiment in a line: Cytotoxicity against human ERG transfected HEK293 cells after 24 hrs by MTT assay. In kind it is cell-based. Conditions: HEK293, 24 h; call rule not given here. Put shortly:
as §1
On the technique in general: Tetrazolium dyes change colour on reduction, which living cells bring about.

Series [3] has as its target T1, Voltage-gated inwardly rectifying potassium channel KCNH2 (Homo sapiens, UniProt Q12809). The experiment in a line: Binding affinity to ERG channel in human HT-29 cells assessed as fluorescence signal at 0.5 uM incubated for 10 mins by fluorescence microscopic imaging analysis in presence of astemizole. The class given is cell-based. Conditions: ht-29, 10 min. The essentials:
(§2)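 Competition imaging in hERG-transfected HEK293 or HT-29 cells. Cells were co-incubated with 100 μM astemizole and 0.5 μM probe, then imaged by fluorescence microscopy in bright field and the GFP channel. Cell autofluorescence, with and without astemizole, was checked separately.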

For series [4], the target named is T1, Voltage-gated inwardly rectifying potassium channel KCNH2. The experiment in a line: Binding affinity to ERG channel in human HT-29 cells assessed as fluorescence signal at 0.5 uM incubated for 10 mins by fluorescence microscopic imaging analysis. The class given is cell-based. The note with it: ht-29, 10 min. Put shortly:
(§3)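 Live-cell fluorescence microscopy of hERG-transfected HEK293 cells or HT-29 colorectal cancer cells incubated with probe at 0.5 μM. Images were taken in bright field and in the GFP channel. Probe photophysics were characterised at 10 μM in PBS, pH 7.4.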

The target is the same in series [5]. The experiment in a line: Binding affinity to human ERG channel expressed in HEK293 cells assessed as fluorescence signal at 0.5 uM incubated for 10 mins by fluorescence microscopic imaging analysis. The class given is cell-based. Conditions: hek293, 10 min. The essentials:
as §3

Series [6] shares this target. The experiment in a line: Binding affinity to human ERG channel expressed in HEK293 cells assessed as fluorescence signal at 0.5 uM incubated for 10 mins by fluorescence microscopic imaging analysis in presence of astemizole. In kind it is cell-based. The note with it: hek293, 10 min. The essentials: as §2
Series [7] shares this target. The experiment in a line: Displacement of [3H] dofetilide from human ERG channel expressed in HEK293 cell membranes incubated for 2 hrs by scintillation counting analysis. A general note: Displacement assays read how much labelled ligand stays bound in the presence of the test substance.

T1 sequence (Q12809 whole entry): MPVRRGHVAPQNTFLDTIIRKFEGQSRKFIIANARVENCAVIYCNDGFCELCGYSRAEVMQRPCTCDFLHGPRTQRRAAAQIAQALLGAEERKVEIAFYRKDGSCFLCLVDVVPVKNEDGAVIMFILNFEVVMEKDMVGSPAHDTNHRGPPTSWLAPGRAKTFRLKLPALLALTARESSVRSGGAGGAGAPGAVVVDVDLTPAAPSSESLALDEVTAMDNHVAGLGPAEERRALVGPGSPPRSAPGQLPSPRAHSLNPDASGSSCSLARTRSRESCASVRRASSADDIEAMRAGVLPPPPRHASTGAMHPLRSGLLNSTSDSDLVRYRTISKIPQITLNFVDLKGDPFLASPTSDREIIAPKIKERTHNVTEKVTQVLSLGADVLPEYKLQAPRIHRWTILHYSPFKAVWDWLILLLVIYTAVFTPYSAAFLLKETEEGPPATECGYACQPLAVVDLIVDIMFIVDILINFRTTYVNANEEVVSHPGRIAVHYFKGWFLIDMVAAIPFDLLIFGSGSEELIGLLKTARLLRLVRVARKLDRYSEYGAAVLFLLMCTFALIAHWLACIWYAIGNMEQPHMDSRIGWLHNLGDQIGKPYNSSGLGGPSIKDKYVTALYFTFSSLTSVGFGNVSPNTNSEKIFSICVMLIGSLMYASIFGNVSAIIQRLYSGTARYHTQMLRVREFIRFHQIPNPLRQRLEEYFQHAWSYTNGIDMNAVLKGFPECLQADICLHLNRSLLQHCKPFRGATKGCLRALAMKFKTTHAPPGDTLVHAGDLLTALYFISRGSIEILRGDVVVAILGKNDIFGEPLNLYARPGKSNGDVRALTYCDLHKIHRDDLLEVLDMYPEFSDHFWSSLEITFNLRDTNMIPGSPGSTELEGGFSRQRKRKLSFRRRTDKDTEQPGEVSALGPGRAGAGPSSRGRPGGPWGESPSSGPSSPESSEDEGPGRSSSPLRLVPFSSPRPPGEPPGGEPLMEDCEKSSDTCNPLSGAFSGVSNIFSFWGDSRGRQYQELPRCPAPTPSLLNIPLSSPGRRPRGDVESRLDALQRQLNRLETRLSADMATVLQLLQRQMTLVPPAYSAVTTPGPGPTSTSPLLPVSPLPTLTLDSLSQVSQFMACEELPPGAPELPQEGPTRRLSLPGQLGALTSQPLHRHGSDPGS

Regarding `CCN(CC)c1ccc2cc(C(=O)NCCCCN3CCC(Nc4nc5ccccc5n4Cc4ccc(F)cc4)CC3)c(=O)oc2c1`, the IC50 came to 9.9 µM in series [1] and 4.7 µM in series [2].

As to `CC(=O)Nc1ccc2c3c(cccc13)C(=O)N(CCCCN1CCC(Nc3nc4ccccc4n3Cc3ccc(F)cc3)CC1)C2=O`, the IC50 in series [1] is 18.6 µM; in series [2], 7.2 µM.

In the case of `O=[N+]([O-])c1ccc(NCCCCN2CCC(Nc3nc4ccccc4n3Cc3ccc(F)cc3)CC2)c2nonc12`, the Activity entry in series [3] is given as “Not Active”; in series [4], “Active”; in series [5], “Active”; in series [6] it was “Not Active”. Besides, the IC50 in series [1] is 36.1 µM; in series [2] it was 12.5 µM; in series [7], 0.025 µM. This molecule gave a Ki in series [7] of 0.012 µM.

Regarding `COc1ccc(CCN2CCC(Nc3nc4ccccc4n3Cc3ccc(F)cc3)CC2)cc1` [ASTEMIZOLE], the IC50 worked out at 15.4 µM in series [1] and 5.1 µM in series [2].

Source of the values: ChEMBL document CHEMBL3804778, “Astemizole Derivatives as Fluorescent Probes for hERG Potassium Channel Imaging” (ACS Med Chem Lett, 2016).
